# Screening results as filed in PubChem BioAssay.
# This is one part of a sample in which hits are shown more often than they occur.
# HCT116 PTEN-null – growth suppressors of cells with PTEN tumor suppressor deletion; HCT116 PTEN-null viability, CellTiter-Glo, 60 h; hits give low values; viability, % at 10 µM; 1.2% of 140,000 active;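 active = viability at or below a set limit, 4 SD under the median of all tested compounds, cut at about 3.7% in these data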;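 also: PTEN knockout HCT116 line with beta catenin targeted HCT116 as companion control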
# Fibroblast inh – blocks proliferation of human lung fibroblasts. viability, % at 10 µM. LL 47 human lung fibroblast viability, ATP luminescence; hits give low values. 1.1% of 85,000 active;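 active = viability at or below 50% in the single dose screen; inactive = viability above 50%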;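 also: compound exposure lasted 72 h before the ATP readout; 100% = median luminescence of untreated cell-only wells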
#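 Test system: LL 47 human lung fibroblasts / Incubation: 72 h compound exposure at 37 °C after overnight plating / Technique: luminescent ATP detection, CellTiter-Glo / Compound dosing: 0.1% DMSO in all compound wells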
# bCat KO growth – beta-catenin-lacking colon tumor cell growth suppression | HCT116 beta-catenin knockout viability, CellTiter-Glo, 60 h; hits give low values | viability, % at 10 µM | 1.5% of 140,000 active | AID 818;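 active = viability at or under a set limit, the compound median less 4 SD, cut at about 6% in these data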;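 also: 0% = Hyamine 1622 control at 20 µM and 100% = untreated cell control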
# H69AR growth 86K – blocks growth of human H69AR lung tumor cells; viability, % at 10 µM; 6% of 85,000 active; H69AR lung tumor viability, ATP luminescence, 72 h; hits give low values;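 active = viability at or below 40%; inactive = viability above 40%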;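 also: multidrug resistant small cell line overexpressing MRP-1 efflux transporter; 100% = mean luminescence of untreated control wells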
# HUVEC prolif 384 – human endothelial cell proliferation inhibition; HUVEC proliferation, CellTiter-Glo luminescence, 72 h; hits give low values; viability, % at 10 µM (by protocol); 1.1% of 86,000 active; AID 648;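 active = viability at or below 30%; inactive = viability above 30%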;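 also: 100% = median luminescence of DMSO-only cell control wells on each plate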
# Active calls of the source: *; . = no result shown.
SMILES,HCT116 PTEN-null,Fibroblast inh,bCat KO growth,H69AR growth 86K,HUVEC prolif 384
CCc1cc(=O)oc2cc(OC(C)C(=O)O)c(Cl)cc12 (configuration not stated),93,99,100,94,98
COc1ccc2c(c1)c1ncnc(N3CCN(Cc4ccc5c(c4)OCO5)CC3)c1n2C,17,91,13,28*,64
O=C1OC(Nc2ccc3c(c2)OCO3)c2ccccc21 (configuration not stated),14,49*,16,16*,56
Cc1nn(-c2ccccc2)c(Cl)c1C1C(C#N)=C(N)Oc2c1c(C)nn2-c1ccccc1 (configuration not stated),94,99,87,5.1*,75
CCCNC(=O)c1c(NC(=O)C2COc3ccccc3O2)sc2c1CCCC2 (configuration not stated),21,13*,38,29*,40
CCOc1ccc(-c2c(=O)n(OCc3ccc([N+](=O)[O-])cc3)c3ccccc3[n+]2[O-])cc1,51,.,63,.,.
COc1cc(/C=N/NC(=O)CCn2c3ccccc3c3ccccc32)cc(OC)c1OC,93,.,95,.,.
Cc1cc2nnc(SCC(=O)OC(C)C)n2c2ccccc12,97,97,94,91,97
CCOC(=O)CN1C(=O)C(=O)c2cccc(C)c21,74,102,81,33*,108
Cn1nc(C(=O)Nc2c(-c3ccccc3)nc3sccn23)c2ccccc2c1=O,100,40*,97,26*,41
O=C(COc1ccc(Cl)cc1Cl)NCc1ccncc1,87,.,94,27*,105
CCOc1cccc(C(=O)Nc2nccs2)c1,93,92,113,101,96
CCc1ccc(NC(=O)CSc2nc3ccccc3c(=O)n2CCCC(=O)N2CCCC2)cc1,55,74,52,30*,55
CCc1ccc(-n2nc3ccc(NC(=O)c4ccc5c(c4)OCO5)cc3n2)cc1,75,91,78,20*,76
COc1cc(C2Nc3cccc4cccc(c34)N2)ccc1OC(C)=O,94,108,89,.,75
Cc1c(C(=O)N2CCCCC2)sc(NC(=O)C23CC4CC(CC(C4)C2)C3)c1C#N,.,91,.,87,96
Cc1ccc(CNC(=O)c2cnccn2)cc1,102,.,93,.,.
O=C(NC(=S)N(CCCCO)C1CCCCC1)c1sc2ccccc2c1Cl,40,.,46,.,.
C=C(C)Cn1c(NCCOC)nc2c1c(=O)[nH]c(=O)n2C,97,97,90,92,95
Cc1ccc(C(=O)C(C)OC(=O)c2n[nH]c(=O)c3ccccc23)cc1 (configuration not stated),101,.,100,.,.
COc1ccccc1NC(=O)c1ccc(N)cc1,105,97,104,98,84
O=C(O)c1ccc2c(c1)C(=O)N(c1cc(C(=O)O)ccc1Br)C2=O,93,95,91,92,93
N#CC(C#N)=C1NC2(CCCC2)Cc2ccccc21,97,.,92,.,.
COc1ccc(Cl)cc1NC(=O)C1CSC(c2ccncc2)=N1 (configuration not stated),73,78,69,30*,84
COc1ccccc1N1CCN(C(c2cc3ccc(C)cc3[nH]c2=O)c2nnnn2C2CCCC2)CC1 (configuration not stated),8,96,3.0*,95,89
SMILES,HCT116 PTEN-null,Fibroblast inh,bCat KO growth,H69AR growth 86K,HUVEC prolif 384
CC(CS(=O)(=O)c1ccc2ccccc2c1)N1CCN(C2CCCCC2)CC1 (configuration not stated),.,95,.,82,87
O=C(N/N=C/c1ccc2c(c1)OCO2)c1cc(-c2ccccc2)nc2ccccc12,92,.,95,.,.
Cc1ccc(-c2nnn(CC(=O)N(CC(=O)NC3CCCCC3)c3ccc(F)c(Cl)c3)n2)o1,41,40*,42,8.3*,37
Cc1ccc(-n2c(O)c(C=Nc3ccc4c(c3)OCO4)c3ccccc3c2=O)cc1C,2.4*,.,2.0*,.,.
CCOc1cccc(-c2nnc3n2N=C(c2cc(OC)ccc2OC)CS3)c1,18,60,18,21*,56
COc1ccccc1CNC(=O)CCS(=O)(=O)c1cccc2nonc12,90,105,101,94,104
O=c1c2ccccc2nnn1CSc1nc2cc(Cl)ccc2c(=O)n1Cc1ccco1,.,61,.,28*,55
Cc1ccnc(NS(=O)(=O)c2cnc(Cl)c(Br)c2)c1,87,.,94,.,.
O=C(/C=C/c1ccccc1)NC(=S)NNC(=O)c1ccco1,43,78,39,25*,77
Cc1ccc(-c2cc(-c3ccc4c(c3)OCO4)c(C#N)c(N)n2)o1,56,85,49,19*,71
O=C(CSc1nnc(-c2cccs2)n1-c1ccccc1)c1ccc2c(c1)OCCO2,.,77,.,17*,34
COc1ccc(C(=O)/C=C/c2cn(CN3CCN(C)CC3)c3ccccc23)cc1,33,101,14,22*,78
CCCCCCn1c(SCC(=O)Nc2cc(C)on2)nc2ccccc2c1=O,83,64,32,7.0*,60
CC1(c2ccc(Cl)cc2)NC(=O)N(CC(=O)N2CCCC2)C1=O (configuration not stated),97,104,100,92,103
O=C(N/N=C/C=C/c1ccccc1)C1CC1c1ccccc1 (configuration not stated),94,74,90,26*,90
CCOc1ccc(-c2nc(N)ncc2-c2ccccc2)c(O)c1,82,93,87,28*,114
CCn1c(COc2ccc(C)cc2)nnc1SCC(=O)Nc1cc(OC)ccc1OC,55,94,58,18*,93
CC(=O)OC(C(=O)NCc1ccco1)c1ccncc1 (configuration not stated),91,100,93,.,95
Cc1ccc2nc(N(CCCN(C)C)C(=O)c3ccc4c(c3)CCCC4)sc2c1,1.0*,.,3.4*,.,.
Cc1nc2sccn2c(=O)c1CCN1CCC(=C(c2ccc(F)cc2)c2ccc(F)cc2)CC1,46,95,40,48,32*
COc1cc2c(cc1NC(=S)Nc1cccc3ccccc13)oc1ccccc12,70,.,74,.,.
COc1cc2nc(NCC3CCCO3)n3nc(-c4cccnc4)nc3c2cc1OC (configuration not stated),88,87,83,21*,71
O=C1c2cccc3cccc(c23)C(=O)N1c1nccs1,113,107,93,97,108
COc1cc2c3nnc(-c4ccc(F)cc4)c-3cn(Cc3ccc(C)cc3)c2cc1OC,97,68,85,43,38
O=C(Nc1nnc(-c2ccc(F)cc2)o1)c1cc(Cl)sc1Cl,6,.,12,.,.
Cc1nn2c(NCCCN3CCOCC3)c3c(nc2c1-c1ccccc1)CCC3,89,91,100,47,92
c1cncc(-c2nnc(-c3cccnc3)nn2)c1,1.6*,59,1.7*,3.7*,3.9*
